According to ChEMBL document CHEMBL3580642, “Cytotoxic Bryostatin Derivatives from the South China Sea Bryozoan Bugula neritina” (J Nat Prod, 2015):
pIC50: −log10 of the molar value. The source made the active and inactive calls. No cut-off for these calls is given here.

Columns and labels:
K562 [1] = experiment: Cytotoxicity against human K562 cells assessed as reduction in cell viability incubated for 72 hrs by MTT method; assay type: functional, cell-based; details: K562, 72 h
In short: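 Cells were grown in RPMI-1640 or DMEM with 10% FBS at 37 °C, humidified 5% CO2. Adherent cells attached for 12 h before dosing, and suspension cells were seeded at 1 × 10^5 cells/mL. […] MTT read-out used DMSO solubilisation and OD 490 nm. IC50 came from mean OD versus concentration curves.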

[2] = Cytotoxicity against human SGC7901 cells assessed as reduction in cell viability incubated for 72 hrs by MTT method; details: SGC-7901, 72 h
HeLa [3] = experiment: Cytotoxicity against human HeLa cells assessed as reduction in cell viability incubated for 72 hrs by MTT method
U-937 [4] = experiment: Cytotoxicity against human U937 cells assessed as reduction in cell viability at 20 ug/ml incubated for 72 hrs by MTT method; assay type: functional, cell-based
In short: (§1)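 Cultures were kept in RPMI-1640 or DMEM with 10% FBS at 37 °C, 5% CO2. Adherent cells were dosed after 12 h attachment, and suspension cells were seeded at 1 × 10^5 cells/mL. Triplicate 72 h exposure was followed by MTT, DMSO solubilisation and OD 490 nm. Activity was scored at a concentration of 20 μg/mL.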

K562 [5] = experiment: Cytotoxicity against human K562 cells assessed as reduction in cell viability at 20 ug/ml incubated for 72 hrs by MTT method; assay type: functional, cell-based; in short: as §1
SGC-7901 = experiment: Cytotoxicity against human SGC7901 cells assessed as reduction in cell viability at 20 ug/ml incubated for 72 hrs by MTT method; assay type: functional, cell-based; in short: as §1
HeLa [6] = experiment: Cytotoxicity against human HeLa cells assessed as reduction in cell viability at 20 ug/ml incubated for 72 hrs by MTT method; assay type: functional, cell-based; in short: as §1
U-937 [7] = experiment: Cytotoxicity against human U937 cells assessed as reduction in cell viability incubated for 72 hrs by MTT method; assay type: functional, cell-based; details: U-937, 72 h

Row | SMILES | pIC50 (K562 [1]) | pIC50 [2] | pIC50 (HeLa [3]) | inhibition (U-937 [4]) | inhibition (K562 [5]) | inhibition (SGC-7901) | inhibition (HeLa [6]) | pIC50 (U-937 [7])
1 | COc1cccc2c1C(=O)c1c(O)c3c(c(O)c1C2=O)C[C@@](O)(C(=O)CO)C[C@@H]3O[C@H]1C[C@H](N)[C@H](O)[C@H](C)O1 [DOXORUBICIN] | 6.70 | 6.70 | 7.00 | – | – | – | – | –
2 | CCCC(=O)O[C@H]1/C(=C/C(=O)OC)C[C@@H]2C[C@H]([C@@H](C)O)OC(=O)C[C@H](O)C[C@@H]3C[C@H](OC(=O)CC(C)C)C(C)(C)[C@](O)(C[C@@H]4C/C(=C/C(=O)OC)C[C@H](/C=C/C(C)(C)[C@]1(O)O2)O4)O3 | – | – | – | inactive | inactive | inactive | inactive | –
3 | CCCC(=O)O[C@H]1/C(=C/C(=O)OC)C[C@H]2C[C@H]([C@@H](C)O)OC(=O)C[C@H](O)C[C@@H]3C[C@H](OC(=O)C(C)(C)C)C(C)(C)[C@](OC)(C[C@@H]4C/C(=C/C(=O)OC)C[C@H](/C=C/C(C)(C)[C@]1(O)O2)O4)O3 | – | – | – | inactive | inactive | inactive | inactive | –
4 | CCCC(=O)O[C@H]1/C(=C/C(=O)OC)C[C@H]2C[C@H]([C@@H](C)O)OC(=O)C[C@H](O)C[C@@H]3C[C@H](OC(=O)C(C)(C)C)C(C)(C)[C@](O)(C[C@@H]4C/C(=C/C(=O)OC)C[C@H](/C=C/[C@H](C)[C@]1(O)O2)O4)O3 | 5.00 | – | – | – | – | inactive | inactive | 5.11
